Test [1] deals with T1, Steryl-sulfatase (Homo sapiens, UniProt P08842).
T1 sequence (P08842 whole entry): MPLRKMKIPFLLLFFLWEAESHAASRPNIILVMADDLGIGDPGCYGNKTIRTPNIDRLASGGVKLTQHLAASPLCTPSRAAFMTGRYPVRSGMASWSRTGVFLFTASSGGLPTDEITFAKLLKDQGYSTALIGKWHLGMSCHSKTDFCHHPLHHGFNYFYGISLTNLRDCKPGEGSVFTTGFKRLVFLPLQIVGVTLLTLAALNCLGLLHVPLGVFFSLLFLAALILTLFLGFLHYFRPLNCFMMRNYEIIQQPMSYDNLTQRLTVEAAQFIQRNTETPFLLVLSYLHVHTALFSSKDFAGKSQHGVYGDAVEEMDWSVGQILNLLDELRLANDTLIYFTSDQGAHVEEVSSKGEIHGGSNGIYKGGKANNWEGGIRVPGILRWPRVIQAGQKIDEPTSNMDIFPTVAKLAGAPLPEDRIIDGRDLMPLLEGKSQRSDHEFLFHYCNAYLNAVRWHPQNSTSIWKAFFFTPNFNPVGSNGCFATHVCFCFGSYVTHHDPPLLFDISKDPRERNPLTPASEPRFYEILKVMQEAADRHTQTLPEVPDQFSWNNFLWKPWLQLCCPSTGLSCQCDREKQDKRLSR

Test [2] concerns the target T2, Steryl-sulfatase (Homo sapiens) (UniProt P08842).
T2 sequence (whole entry): T1 sequence (P08842 whole entry)
The experiment in a line: Inhibition of steroid sulfatase in human MCF7 cells using [3H]E1S as substrate at 10 uM after 20 hrs by scintillation spectrometry. In kind it is cell-based. An outline of the steps:
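Intact MCF-7 monolayers exposed to inhibitor with [3H]E1S (5 pmol, 60 Ci/mmol) in serum-free minimal essential medium, 20 h at 37 °C. Product estrone split from E1S by toluene partition, with [14C]estrone as recovery marker. 3H and 14C counted by scintillation. E1S hydrolysed calculated from 3H counts, corrected for volumes and 14C recovery, and from substrate specific activity.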

The target of test [3] is T1, Steryl-sulfatase. Briefly: Inhibition of steroid sulfatase in human MCF7 cells using [3H]E1S as substrate after 20 hrs by scintillation spectrometry. In kind it is cell-based. An outline of the steps: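 Intact MCF-7 monolayers incubated 20 h at 37 °C with [3H]E1S (5 pmol, 7 × 10^5 dpm) in serum-free minimal essential medium, with or without inhibitor (0.1–10 range). Estrone product separated from E1S by toluene partition; [14C]estrone corrected procedural losses. 3H/14C counted by scintillation; E1S hydrolysed calculated from 3H counts and substrate specific activity; IC50 derived.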

Test [4] concerns the target T2, Steryl-sulfatase (Homo sapiens). The settings on record: MCF7, 0.01 uM.
Test [5] concerns Rattus norvegicus. The experiment in a line: Inhibition of steroid sulfatase in rat liver at 10 mg/kg, po. It is filed as functional.
The test system of test [6] is Rattus norvegicus. Briefly: Inhibition of steroid sulfatase in rat liver at 10 mg/kg, sc. In kind it is functional. The settings on record: route subcutaneous.
In test [7] the test system is Rattus norvegicus. Briefly: Inhibition of steroid sulfatase in rat liver at 10 mg/kg, po administered as single dose measured up to 7 days. In kind it is functional. The settings on record: 168 h.
Test [8] has as its system Rattus norvegicus. The experiment in a line: Inhibition of steroid sulfatase in rat liver at 10 mg/kg, sc administered as single dose measured up to 7 days. It is filed as functional. The settings on record: 168 h, route subcutaneous.

A value given as a limit tells only on which side of the number the result lay.

A word on the IC50: it is the point on the concentration scale where inhibition reaches its midpoint. A lower IC50 goes with inhibition by little substance. `CCc1cc2c(cc1OS(N)(=O)=O)CC[C@@H]1[C@@H]2CC[C@]2(C)C(=O)CC[C@@H]12` returned a half-maximal inhibitory concentration (IC50) against Steryl-sulfatase [1] of 820 nM.

As usually defined, the inhibition is the change of the read-out against control, counted positive when it falls. Low readings indicate a response near the control, high ones a response far below the control. As for `CCCc1cc2c(c(CCC)c1OS(N)(=O)=O)CC[C@@H]1[C@@H]2CC[C@]2(C)C(=O)CC[C@@H]12`, the inhibition in test [2] was under 10%. The molecule further showed a half-maximal inhibitory concentration (IC50) against Steryl-sulfatase [1] of over 10000 nM.

With `C=CCc1cc2c(c(CC=C)c1OS(N)(=O)=O)CC[C@@H]1[C@@H]2CC[C@]2(C)C(=O)CC[C@@H]12`, in test [2], the inhibition was under 10%. The molecule further gave a half-maximal inhibitory concentration (IC50) against Steryl-sulfatase [1] of over 10000 nM. Consider `C[C@]12CC[C@@H]3c4ccc(OS(N)(=O)=O)c(Br)c4CC[C@H]3[C@@H]1CCC2=O`, for which the concentration for half-maximal inhibition (IC50) was found to be 42 nM against Steryl-sulfatase [3] and 1200 nM at Steryl-sulfatase [1]. For `C[C@]12CC[C@@H]3c4cc(Cl)c(OS(N)(=O)=O)cc4CC[C@H]3[C@@H]1CCC2=O`, the results for the 50% inhibitory concentration (IC50) on Steryl-sulfatase [3] and against Steryl-sulfatase [1] were 0.44 nM and 3.4 nM, respectively. In the case of `C[C@]12CC[C@@H]3c4ccc5c(c4CC[C@H]3[C@@H]1CCC2=O)NS(=O)(=O)O5`, the half-maximal inhibitory concentration (IC50) against Steryl-sulfatase [1] was over 10000 nM.

Regarding `C[C@]12CC[C@@H]3c4cc(I)c(OS(N)(=O)=O)cc4CC[C@H]3[C@@H]1CCC2=O`, on Steryl-sulfatase [3], the midpoint of inhibition, the IC50, lay at 0.81 nM.

Take `C[C@@]12CCC[C@H]1[C@@H]1CCc3cc(OS(N)(=O)=O)ccc3[C@H]1CC2`: on Steryl-sulfatase [1], half-maximal inhibition (IC50) was put at 199 nM. The molecule further came in with an inhibition in test [4] of 97%. As for `C[C@]12CC[C@@H]3c4ccc(OS(N)(=O)=O)c([N+](=O)[O-])c4CC[C@H]3[C@@H]1CCC2=O`, the half-inhibitory concentration (IC50) against Steryl-sulfatase [3] was 0.01 nM; on Steryl-sulfatase [1], 0.8 nM.

As for `CCCc1cc2c(cc1OS(N)(=O)=O)CC[C@@H]1[C@@H]2CC[C@]2(C)C(=O)CC[C@@H]12`, the IC50 on Steryl-sulfatase [3] came out at 236 nM; at Steryl-sulfatase [1] it was 2900 nM.

On Steryl-sulfatase [3], `C[C@]12CC[C@@H]3c4cc(Br)c(OS(N)(=O)=O)cc4CC[C@H]3[C@@H]1CCC2=O` returned an IC50 of 0.11 nM. That is a sub-nanomolar value. As for `C[C@]12CC[C@@H]3c4cc(C(F)F)c(OS(N)(=O)=O)cc4CC[C@H]3[C@@H]1CCC2=O`, half-maximal inhibition against Steryl-sulfatase [1] (IC50) required 0.1 nM. One may read the inhibition in vivo as the percentage by which the read-out fell short of the control. On to `C[C@]12CC[C@@H]3c4ccc(OS(N)(=O)=O)cc4CC[C@H]3[C@@H]1CCC2=O` [EMATE], for which the values for the IC50 at Steryl-sulfatase [3] and against Steryl-sulfatase [1] were 0.83 nM and 18 nM, respectively. For the same molecule, the inhibition in vivo at 10 mg/kg is 99% in the test with Rattus norvegicus [5], 99% with Rattus norvegicus [6], over 95% in the test on Rattus norvegicus [7] and over 95% in the test on Rattus norvegicus [8]. On to `C=CCc1cc2c(cc1OS(N)(=O)=O)CC[C@@H]1[C@@H]2CC[C@]2(C)C(=O)CC[C@@H]12`, for which the IC50 against Steryl-sulfatase [3] amounted to 37 nM; against Steryl-sulfatase [1], 2500 nM. For the molecule `C[C@]12CC[C@@H]3c4cc([N+](=O)[O-])c(OS(N)(=O)=O)cc4CC[C@H]3[C@@H]1CCC2=O`, the IC50 against Steryl-sulfatase [3] was found to be 8.3 nM; against Steryl-sulfatase [1], 70 nM. As for `CN1c2cc3c(cc2OS1(=O)=O)CC[C@@H]1[C@@H]3CC[C@]2(C)C(=O)CC[C@@H]12`, on Steryl-sulfatase [1], the IC50 was over 10000 nM. On the same count and under the same terms, the figure for `C[C@]12CC[C@@H]3c4cc5c(cc4CC[C@H]3[C@@H]1CCC2=O)OS(=O)(=O)N5` is over 10000 nM. Turning to `C[C@]12CC[C@@H]3c4cc(C#N)c(OS(N)(=O)=O)cc4CC[C@H]3[C@@H]1CCC2=O`, the IC50 at Steryl-sulfatase [3] is 1.2 nM; at Steryl-sulfatase [1], 5.2 nM.

Consider `CCCc1c(OS(N)(=O)=O)ccc2c1CC[C@@H]1[C@@H]2CC[C@]2(C)C(=O)CC[C@@H]12`, for which the inhibition in test [2] is under 10%. The molecule further returned a 50% inhibitory concentration (IC50) against Steryl-sulfatase [1] of over 10000 nM. `Cc1cc2c(cc1OS(N)(=O)=O)CC[C@@H]1[C@@H]2CC[C@]2(C)C(=O)CC[C@@H]12` gave an IC50 at Steryl-sulfatase [1] of over 10000 nM. As to `C[C@]12CC[C@@H]3c4cc(F)c(OS(N)(=O)=O)cc4CC[C@H]3[C@@H]1CCC2=O`, the IC50 was found to be 0.62 nM against Steryl-sulfatase [3] and 5.6 nM against Steryl-sulfatase [1].

For the origin of these results see ChEMBL document CHEMBL2010652, “Synthesis and evaluation of analogues of estrone-3-O-sulfamate as potent steroid sulfatase inhibitors” (Bioorg Med Chem, 2012).
